CYP2C19 inh: blockers of cytochrome P450 2C19 activity – biochemical, luminescence, ADME assay, primary screen; actives 21% (n = 96,000); CYP2C19 Supersomes, luciferin-H EGE luminescence, 30 min; P33261; inhibition, % at 5 µM;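 active = CYP2C19 inhibition above a set limit at 5 µM in the primary screen, cut at about 50% in these data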;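 also: plate controls were negative control wells for no effect and 2.5 mM tranylcypromine positive control for full effect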
tolC growth inh: growth inhibitors of E. coli tolC mutant, primary screen, strain BW25113 ΔtolC::kan, 384-well. OD615. growth inhibition, % at 10 µM (by protocol). actives 2.2% (n = 65,000). AID 573, 2007;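 active = growth inhibition at or above a cutoff equal to the mean over every tested compound plus 3 SD, cut at about 60% in these data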;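 also: growth measured after 20 h incubation at 37 °C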
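System: E. coli ΔtolC::kan strain BW25113; Buffer or medium: LB broth supplemented with 50 µg/mL kanamycin; Compound: 10 µM final, single dose; Incubation: bacterial growth with compound for 20 h at 37 °C; Signal: A615 absorbance measurement; Evaluation: growth inhibition in percent.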
CYP2C9 inhib: blockers of cytochrome P450 2C9 activity – biochemical, luminescence, ADME assay, primary screen | AID 777, 2007 | P11712 | CYP2C9 Supersomes, luciferin-H conversion | actives 20% (n = 96,000) | inhibition, % at 5 µM;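 active = blocking of liver enzyme CYP2C9 beyond about 50% at 5 µM, limit read from the data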
Target sequence (P11712 whole entry, looked up): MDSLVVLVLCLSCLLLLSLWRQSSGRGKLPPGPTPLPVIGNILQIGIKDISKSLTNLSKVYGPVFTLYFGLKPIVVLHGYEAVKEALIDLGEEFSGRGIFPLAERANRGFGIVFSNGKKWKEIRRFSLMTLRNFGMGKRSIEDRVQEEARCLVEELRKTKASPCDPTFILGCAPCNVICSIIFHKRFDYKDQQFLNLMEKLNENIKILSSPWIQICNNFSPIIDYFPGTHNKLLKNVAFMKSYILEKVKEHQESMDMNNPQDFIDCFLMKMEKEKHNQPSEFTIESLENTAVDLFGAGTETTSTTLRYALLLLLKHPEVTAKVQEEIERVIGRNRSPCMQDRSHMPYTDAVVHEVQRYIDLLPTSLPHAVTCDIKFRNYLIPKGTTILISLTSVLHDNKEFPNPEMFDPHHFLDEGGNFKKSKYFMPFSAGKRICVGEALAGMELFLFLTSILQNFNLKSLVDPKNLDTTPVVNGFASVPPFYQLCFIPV
CYP2C9 activ: human CYP2C9 activators, primary screen, biochemical, luminescence | actives 1.4% (n = 96,000) | activation factor at 5 µM | Cytochrome P450 2C9 (Homo sapiens), P11712 | recombinant CYP2C9, luciferin-H conversion; active compounds read high; factor 1 = untreated enzyme, 0 = blocked;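 active = activation factor of 2 or more for CYP2C9 at a 5 µM dose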;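 also: 0 = sulfaphenazole-blocked wells and 1 = vehicle-only wells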
Ecoli WT expand: growth inhibitors of wild-type E. coli, primary screen, strain BW25113, expanded library, OD600; OD600 absorbance; growth inhibition, % at 100 µM; actives 0.15% (n = 98,000); AID 710, 2007;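 active = growth inhibition above about 50% at one test dose, limit read from the data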;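 also: growth measured after 20 h incubation at 37 °C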
CYP2C19 activ: human CYP2C19 activators, primary screen, biochemical, luminescence | activation factor at 5 µM | recombinant CYP2C19, luciferin-H EGE luminescence; active compounds read high; 0 = fully inhibited enzyme, 1 = untreated enzyme | 96,000 tested, under 10 active;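 active = activation factor of at least 2 at 5 µM in the primary screen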;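 also: 0 = wells with 2.5 mM tranylcypromine and 1 = vehicle-only wells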
* hit, by the source's call; x = no result shown. Most compounds without a hit are left out; they make up all but 29% or so of the library.

SMILES	CYP2C19 inh	tolC growth inh	CYP2C9 inhib	CYP2C9 activ	Ecoli WT expand	CYP2C19 activ
O=C(Nc1ccc(Cl)cc1)N1CC=CCC1	23	3	7	0.9	22	0.8
CC(=O)c1c(C)nc(-c2ccc(Cl)cc2)nc1NC(=O)C(C)C	62*	-4	94*	0.1	-9	0.4
COc1ccc(NC(=O)CSc2nc3c(cc2C#N)CN(C)CC3)cc1	10	-1	66*	0.3	-3	0.9
CCCCN(CC)C(=O)CSc1cc(=O)n(C)c2ccccc12	64*	9	-30	1.3	2	0.4
CCOc1ccc(NC(=O)c2cccc(OC(=S)N3CCC(C)CC3)c2)cc1	94*	x	74*	0.3	-18	0.1
O=C(Nc1ccc2ccccc2c1)N1CCN(c2ncccc2C(F)(F)F)CC1	70*	26	-65	1.6	3	0.3
COc1ccc(-c2cc(C(=O)N3CCN(c4ccccc4)CC3)c3ccccc3n2)cc1OC	89*	x	93*	0.1	-10	0.1
COc1ccc(N=C2SC(C(=O)Nc3ccc4c(c3)OCO4)CC(=O)N2C)cc1 (stereo unspecified)	49	26	73*	0.3	1	0.5
Cc1ccc(S(=O)(=O)c2c(COC(=O)c3ccccc3Cl)c(-c3ccccc3)nn2C)cc1	50*	x	70*	0.3	-16	0.5
Cc1ccc(N2CC(C(=O)NCCCn3ccnc3)CC2=O)cc1 (stereo unspecified)	85*	-20	76*	0.2	2	0.1
CCC(=Nc1ccc(Cc2ccncc2)cc1)c1c(O)n(C)c(=O)n(C)c1=O	96*	13	92*	0.1	-9	0
CC(C)(C)c1nn(-c2ccccc2)c2[nH]c(=O)c(CNCc3ccco3)cc12	28	11	62*	0.4	-14	0.7
CCC(=O)Nc1ccc2c(c1)C(=O)N(C)C2=O	-12	x	6	0.9	3	1.1
Cc1ccc(C2C(C#N)=C(N)Oc3cc4c(cc32)OCO4)cc1 (stereo unspecified)	72*	19	74*	0.3	-4	0.3
COC(=O)c1cccc(NC(=O)CSc2nnc(COc3cccc(C)c3)n2C)c1	23	4	41	0.6	1	0.8
COc1ccc(S(=O)(=O)NCc2csc(-c3cccnc3)n2)cc1	91*	x	68*	0.3	1	0.1
O=C(c1nn(-c2ccccc2)c(=O)c2ccccc12)N1CCN(c2ccccn2)CC1	20	x	32	0.7	-8	0.8
CN(c1ccc(C(=O)N2CCN(c3ccc(F)cc3)CC2)cc1)S(C)(=O)=O	10	11	46	0.5	-3	0.9
CC(C)CCn1nnnc1C(c1ccc(F)cc1)N1CCC(C(N)=O)CC1 (stereo unspecified)	-1	-10	28	0.7	-7	1
O=C1CCC(=O)N1CCC(c1ccc(F)cc1)c1ccco1 (stereo unspecified)	3	-1	-46	1.5	-5	1
Oc1ccc(Cl)cc1-c1cc(-c2ccco2)[nH]n1	10	x	35	0.7	16	0.9
Cc1cc(NC(=O)CN2CCc3ccccc3C2)nc2c1c(=O)oc1ccccc12	x	-4	x	x	x	x
O=C(Nc1cccc(N2CCCC2)c1)c1cccs1	-2	37	12	0.9	-4	1
COc1ccc(CCNC(=O)NC23CC4CC(CC(C4)C2)C3)cc1OC	37	x	-46	1.5	3	0.6
Cc1ccnc(Sc2ncccc2[N+](=O)[O-])n1	-14	x	-46	1.5	4	1.1
COc1ccc(C(C)=O)cc1COC(=O)c1ccc(OCc2c(C)noc2C)cc1	88*	-19	76*	0.2	-2	0.1
Oc1ccccc1Nc1ncnc2c1oc1ccccc12	11	-15	12	0.9	-1	0.9
CC(C)CCn1c(SCC(=O)c2ccccc2)nc2c1c(=O)[nH]c(=O)n2C	19	-15	73*	0.3	-11	0.8

Screening results: PubChem BioAssay, several laboratories
